Data taken from ChEMBL document CHEMBL1144523, “Synthetic cryptolepine inhibits DNA binding of NF-kappaB” (Bioorg Med Chem, 2007).
Where a name gives a salt, the structure may show the parent alone. One block for each molecule: values may come before it. Active and inactive are the calls of the source. The calls are words filed in the database; no cut-off is given here.

Key:
[1] = Cytotoxicity against mouse RAW 264.7 cells; type: cell-based
In short: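 RAW 264.7 cells (DMEM, 10% heat-inactivated FBS, passages 5–20) were first run through the 20 h LPS nitrite assay. Attached cells were then stained with 0.5% Crystal Violet in 20% methanol. Bound dye was dissolved in 50% 1 M sodium citrate/50% ethanol and absorbance read at 540 nm.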

RAW [2] = experiment: Effect on IkappaB phosphorylation in LPS-stimulated mouse RAW 264.7 cells […]; type: cell-based
RAW [3] = experiment: Effect on IkappaB degradation in LPS-stimulated mouse RAW 264.7 cells administered at 10 uM for 30 mins […]; type: functional, cell-based
In short: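 RAW 264.7 cells were pretreated with 10 µM compound for 30 min, then stimulated with LPS for the indicated times. Cells were lysed in SDS buffer, run on 10–12% gels and blotted to PVDF. Blots were probed for phospho-IκB, IκB after stripping, and tubulin, with ECL detection. Densitometric p-IκB/IκB ratios are given as fold of unstimulated control; three independent experiments, means ± SD.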

RAW [4] = experiment: Inhibition of DNA binding of NF-kappaB in LPS-stimulated mouse RAW 264.7 cells administered at 5 uM […] by EMSA; type: cell-based
In short: (§1)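 RAW 264.7 cells were pretreated with compound for 30 min, then stimulated with LPS (100 ng/ml in methods) for 60 min. Nuclear extracts were made by hypotonic HEPES swelling with NP-40, then hypertonic 0.4 M NaCl extraction. Equal nuclear protein was incubated with labelled NF-κB probe for 30 min at room temperature, resolved on a 4.5% native gel and imaged by phosphorimager.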

RAW [5] = experiment: Inhibition of DNA binding of NF-kappaB in LPS-stimulated mouse RAW 264.7 cells administered at 10 uM […] by EMSA; type: cell-based; in short: as §1
[6] = biological target: Transcription factor p65 (Mus musculus) (UniProt Q04207); experiment: Inhibition of […]/NFkappaB nuclear translocation in LPS-stimulated mouse RAW 264.7 cells administered at 10 uM for 30 mins after LPS challenge; type: cell-based
Chain of Transcription factor p65 (Mus musculus) (Q04207 whole entry): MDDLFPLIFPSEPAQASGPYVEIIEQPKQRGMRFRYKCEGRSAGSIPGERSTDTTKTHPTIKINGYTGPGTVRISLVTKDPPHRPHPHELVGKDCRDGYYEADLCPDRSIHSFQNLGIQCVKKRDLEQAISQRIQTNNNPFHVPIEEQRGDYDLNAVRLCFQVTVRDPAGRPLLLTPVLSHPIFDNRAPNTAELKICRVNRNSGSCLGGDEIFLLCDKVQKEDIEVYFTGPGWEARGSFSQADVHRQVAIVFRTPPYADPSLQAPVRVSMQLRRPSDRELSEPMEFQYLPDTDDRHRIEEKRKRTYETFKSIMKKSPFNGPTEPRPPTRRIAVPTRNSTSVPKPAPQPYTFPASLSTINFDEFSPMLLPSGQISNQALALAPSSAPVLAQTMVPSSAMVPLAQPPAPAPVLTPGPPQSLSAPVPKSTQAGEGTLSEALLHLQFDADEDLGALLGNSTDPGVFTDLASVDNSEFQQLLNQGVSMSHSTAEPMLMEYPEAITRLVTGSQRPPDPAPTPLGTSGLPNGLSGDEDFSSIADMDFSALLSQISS
In short: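 RAW 264.7 cells were grown on gelatine-coated coverslips and preincubated with 10 µM compound for 30 min, then given LPS for 30 min. Cells were fixed in 2% formalin, permeabilized with 0.2% Triton X-100 and blocked in 5% BSA. They were stained with anti-p65 (1:50, 2 h, room temperature) plus FITC secondary (1 h) and imaged by confocal microscopy at 488 nm excitation.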

RAW [7] = experiment: Inhibition of DNA binding of NF-kappaB isolated from LPS-stimulated mouse RAW 264.7 cells administered at 250 uM after 30 mins by EMSA; type: cell-free
In short: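 Nuclei from LPS-stimulated RAW 264.7 macrophages served as the source of active NF-κB. Equal amounts of nuclear protein were incubated with compound for 30 min, with or without 2 mM DTT. Radiolabelled NF-κB consensus probe was then added for 30 min at room temperature. Complexes were resolved on a 4.5% native gel and imaged by phosphorimager.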

HEK293 = experiment: Inhibition of NF-kappaB-mediated gene transcription in HEK293 cells by luciferase reporter gene assay; type: cell-based; settings: Homo sapiens
In short: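 HEK293 cells were transfected with pNF-κB-luc by Ca²⁺-phosphate, reseeded at 15,000 cells/well and grown for 16 h. They were pretreated with compound for 30 min, then stimulated with TNF-α 1 ng/ml for 6 h. Lysates were assayed for luciferase by luminometer. Data are means ± SD of at least four experiments in triplicate, ANOVA/Dunnett.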

RAW [8] = experiment: Inhibition of LPS-stimulated nitric oxide production in mouse RAW 264.7 cells at 5 uM after 20 hrs relative to control; type: functional
In short: (§2)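 RAW 264.7 cells were seeded in 96-well plates and cultured for 2 days. Compound was added, then LPS immediately after, for 20 h. Nitrite in the supernatant was measured by Griess reaction (sulfanilamide plus N-(1-naphthyl)ethylenediamine) at 550 nm against a 620 nm reference, quantified from a sodium nitrite standard curve. Runs were in triplicate; data are means ± SD of six independent experiments, ANOVA/Dunnett.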

RAW [9] = experiment: Inhibition of LPS-stimulated nitric oxide production in mouse RAW 264.7 cells at 10 uM after 20 hrs relative to control; type: functional; in short: as §2

Compound: C[n+]1c2ccccc2cc2[n-]c3ccccc3c21 [CRYPTOLEPINE]
Activity [1]: Active

Activity [6]: inactive
Compound: C[n+]1c2ccccc2cc2[n-]c3ccccc3c21
Activity (RAW [2]): inactive
Activity (RAW [3]): inactive
Activity (RAW [4]): Active
Activity (RAW [5]): Active
Activity (RAW [7]): Active
Activity (HEK293): Dose-dependent effect

Compound: C[n+]1c2ccccc2cc2[n-]c3ccccc3c21 [CRYPTOLEPINE HYDROCHLORIDE]
inhibition at 5 µM (RAW [8]): 30%
inhibition at 10 µM (RAW [9]): 50%

Activity [6]: Active
Compound: C=C1C(=O)O[C@@H]2C3O[C@]3(C)CC/C=C(\C)CC[C@@H]12 (some centres not stated)
Activity (RAW [4]): Active
